The term pIC50 denotes −log10 of the IC50, conventionally taken in molar units.

The structures appear in SMILES notation. pIC50: −log10 of the molar value. Calls of active or inactive are those of the source. The rule behind the calls is not given here.

The results in this text go back to ChEMBL document CHEMBL4304822, “Mitochondrial-targeted Hsp90 C-terminal inhibitors manifest anti-proliferative activity” (Bioorg Med Chem Lett, 2019).

The test system of data set [1] is MCF7. Nature of the data set: Antiproliferative activity against human MCF7 cells by MTT assay. In kind it is functional, cell-based. (Tetrazolium assays rely on reduction of a dye to a coloured formazan, in cell work by metabolically active cells.)
Data set [2] deals with SK-BR-3. Nature of the data set: Antiproliferative activity against human SKBR3 cells by MTT assay. The format is functional, cell-based.
Data set [3] relates to PC-3. Nature of the data set: Antiproliferative activity against human PC3 cells by MTT assay. In kind it is functional, cell-based.
The subject of data set [4] is HCT-116. Nature of the data set: Antiproliferative activity against human HCT116 cells by MTT assay. In kind it is functional, cell-based.
Data set [5] deals with MCF7. Nature of the data set: Ratio of IC50 for N-(7-(3-(dimethylamino)propoxy)-8-methyl-2-oxo-2H-chromen-3-yl)-3',6-dimethoxybiphenyl-3-carboxamide to IC50 for test compound for antiproliferative activity against human MCF7 cells. In kind it is functional.
Data set [6] in a line: Drug uptake in cytoplasm in human PC3 cells assessed as lowered drug accumulation incubated for 24 hrs by LC/MS analysis. The format is ADME, subcellular. Conditions: pc-3, 24 h. In short, it runs like this: (§1)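 PC3 cells treated for 24 h, then separated into subcellular fractions; the compound in each isolated fraction was quantified by LC-MS.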
A short description of data set [7]: Drug uptake in mitochondria in human PC3 cells incubated for 24 hrs by LC/MS analysis. In kind it is ADME. The note with it: pc-3, 24 h. The method, boiled down: as §1
Data set [8] deals with T1, Heat shock protein HSP90 (Homo sapiens, UniProt P07900+P08238). Nature of the data set: Inhibition of HSP90 […] in human SKBR3 cells assessed as induction of heat shock response by measuring increase in HSP70 protein level at 0.5 to 5 times antiproliferative IC50 incubated for 24 hrs by Western blot analysis. The format is cell-based. Background: In western blotting, separated proteins are transferred to a membrane and probed.

For data set [9], the target named is T1, Heat shock protein HSP90. Put plainly: Inhibition of HSP90 at C-terminus in human SKBR3 cells assessed as induction of Raf1 protein degradation at 0.5 to 5 times antiproliferative IC50 incubated for 24 hrs by Western blot analysis. In kind it is cell-based.
Data set [10] has as its target T1, Heat shock protein HSP90. Nature of the data set: Inhibition of HSP90 at C-terminus in human SKBR3 cells assessed as induction of CDK4 protein degradation at 0.5 to 5 times antiproliferative IC50 incubated for 24 hrs by Western blot analysis. The format is cell-based.
For data set [11], the target named is T1, Heat shock protein HSP90. Put plainly: Inhibition of HSP90 at C-terminus in human SKBR3 cells assessed as Her2 protein degradation at 0.5 to 5 times antiproliferative IC50 incubated for 24 hrs by Western blot analysis. In kind it is cell-based.
Data set [12] deals with T1, Heat shock protein HSP90. Put plainly: Inhibition of HSP90 at C-terminus in human SKBR3 cells assessed as AKT protein degradation at 0.5 to 5 times antiproliferative IC50 incubated for 24 hrs by Western blot analysis. In kind it is cell-based.
For data set [13], the system named is MCF7. Put plainly: Ratio of IC50 for N-((1r,4r)-4-(4-(3-(dimethylamino)propoxy)phenyl)cyclohexyl)-3',6-dimethoxybiphenyl-3-carboxamide to IC50 for test compound for antiproliferative activity against human MCF7 cells. In kind it is functional.
The test system of data set [14] is MCF7. Nature of the data set: Ratio of IC50 for N-(4'-(3-(dimethylamino)propoxy)biphenyl-4-yl)-3',6-dimethoxybiphenyl-3-carboxamide to IC50 for test compound for antiproliferative activity against human MCF7 cells. In kind it is functional.
Data set [15] concerns SK-BR-3. Nature of the data set: Ratio of IC50 for N-(4'-(3-(dimethylamino)propoxy)biphenyl-4-yl)-3',6-dimethoxybiphenyl-3-carboxamide to IC50 for test compound for antiproliferative activity against human SKBR3 cells. In kind it is functional.

On to `COc1cccc(-c2cc(C(=O)Nc3cc4ccc(OCCC[P+](c5ccccc5)(c5ccccc5)c5ccccc5)c(C)c4oc3=O)ccc2OC)c1.[Br-]`, for which the pIC50 in data set [1] was 6.10; in data set [2], 6.51; in [3] it was 5.71; in data set [4] it was 6.19. In data set [5], the “Ratio IC50” value amounted to 2. Further, the Drug uptake entry in data set [6] and in [7] was “Active” throughout. The Activity result in data set [8] is “Non-Toxic”. In addition, the inhibition result in [9] and in [10] was “Active” throughout. The inhibition result in [11] and in data set [12] was “inactive” each time.

`COc1cccc(-c2cc(C(=O)N[C@H]3CC[C@H](c4ccc(OCCC[P+](c5ccccc5)(c5ccccc5)c5ccccc5)cc4)CC3)ccc2OC)c1.[Br-]`: the “Ratio IC50” value in [13] worked out at 2. Moreover, the pIC50 in data set [1] is 6.77; in [2] it was 6.64; in data set [3] it was 5.81; in data set [4] it was 6.42. Moreover, the Drug uptake entry in data set [6] and in [7] was “Active” in each case. Moreover, the Activity entry in data set [8] was “Non-Toxic”. In [9], the inhibition entry is “Active”. Besides, the inhibition entry in [11] and in [12] was “inactive” throughout.

`COc1cccc(-c2cc(C(=O)N[C@H]3CC[C@H](c4ccc(OCCCN(C)C)cc4)CC3)ccc2OC)c1`: the pIC50 in data set [1] is 6.47; in [2], 6.60. Besides, the Drug uptake entry in [7] is listed as “Active”.

As to `COc1cccc(-c2cc(C(=O)Nc3cc4ccc(OCCCN(C)C)c(C)c4oc3=O)ccc2OC)c1`, the pIC50 in [1] was 5.74; in data set [2] it was 6.07; in [3] it was 6.00; in data set [4], 6.08. In data set [7], the Drug uptake entry is “Active”.

For the compound `COc1cccc(-c2cc(C(=O)Nc3ccc(-c4ccc(OCCCN(C)C)cc4)cc3)ccc2OC)c1`, the pIC50 in data set [1] is 5.67; in data set [2], 5.69; in [3] it was 5.45; in [4], 5.83. The Drug uptake result in data set [7] is “Active”.

With `COc1cccc(-c2cc(C(=O)Nc3ccc(-c4ccc(OCCC[P+](c5ccccc5)(c5ccccc5)c5ccccc5)cc4)cc3)ccc2OC)c1.[Br-]`, the “Ratio IC50” value in data set [14] is reported as 2; in data set [15], 10. Moreover, the pIC50 is 6.03 in data set [1], 6.68 in data set [2], 5.53 in data set [3] and 6.35 in [4]. The Drug uptake result in data set [6] and in data set [7] was “Active” in each case. In [8], the Activity entry is reported as “Non-Toxic”. Besides, the inhibition entry in data set [9] and in [10] was “Active” in each case. The inhibition result in data set [11] and in [12] was “inactive” in each case.
